Assay results from ChEMBL document CHEMBL3596133, “Discovery and structural analyses of S-adenosyl-L-homocysteine hydrolase inhibitors based on non-adenosine analogs” (Bioorg Med Chem, 2015).
The source made the active and inactive calls. No cut-off for these calls is given here.

Experiments:
[1] = target: Adenosylhomocysteinase (Homo sapiens, UniProt P23526); test: Inhibition of recombinant human S-adenosyl-L-homocysteine hydrolase assessed as hydrolysis of AdoHcy after 8 mins by HPLC analysis
Outline: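 Human recombinant enzyme (50 ng) added after test compound to 10 μM AdoHcy plus adenosine deaminase (4 units) in 50 mM phosphate buffer pH 7.2 with 1 mM EDTA. Incubated at 37 °C for 8 min, then stopped with 1 mol/L perchloric acid and centrifuged at 4 °C. Read-out is AdoHcy hydrolysis activity. IC50 given as mean ± standard error of triplicate determinations.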

[2] = target: T1, Adenosylhomocysteinase (Rattus norvegicus, UniProt P10760); test: Reversible inhibition of rat liver S-adenosyl-L-homocysteine hydrolase; format: tissue-based
T1 sequence (P10760 whole entry): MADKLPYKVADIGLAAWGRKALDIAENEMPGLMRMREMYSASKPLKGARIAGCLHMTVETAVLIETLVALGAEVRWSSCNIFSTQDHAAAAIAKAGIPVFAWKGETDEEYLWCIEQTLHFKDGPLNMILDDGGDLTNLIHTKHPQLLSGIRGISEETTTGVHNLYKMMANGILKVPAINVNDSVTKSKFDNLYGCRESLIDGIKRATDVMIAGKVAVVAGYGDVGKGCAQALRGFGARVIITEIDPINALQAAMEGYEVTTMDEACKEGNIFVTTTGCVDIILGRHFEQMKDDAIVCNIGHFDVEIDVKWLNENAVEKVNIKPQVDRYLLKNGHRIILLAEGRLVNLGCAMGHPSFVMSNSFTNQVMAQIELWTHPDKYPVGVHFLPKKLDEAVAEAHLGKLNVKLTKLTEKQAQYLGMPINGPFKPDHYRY

Structure (SMILES)	IC50 [1]	further results
CCN(CCNC(=O)CN(CC(=O)N(C)C1Cc2ccccc2C1)c1cc(Cl)ccc1Oc1ccc(Cl)cc1)C(=O)OC(C)(C)C	60 nM	
Nc1ncnc2c1ncn2CC(O)CO (stereo unspecified)		Ki [2]: 1000 nM
CN(C(=O)CN(CC(=O)NC1CCN(C(=O)OC(C)(C)C)C1)c1cc(Cl)ccc1Oc1ccc(Cl)cc1)C1Cc2ccccc2C1 (stereo unspecified)	1500 nM	
CN(C(=O)CN(CC(=O)NC1CCNC1)c1cc(Cl)ccc1Oc1ccc(Cl)cc1)C1Cc2ccccc2C1 (stereo unspecified)		inhibition [1]: Active
CCN(C(=O)CN(CC(=O)NCCN1CCCC1)c1cc(Cl)ccc1Oc1ccc(Cl)cc1)C1Cc2ccccc2C1	640 nM	
CN(C(=O)CN(CC(=O)NC1CCCNC1)c1cc(Cl)ccc1Oc1ccc(Cl)cc1)C1Cc2ccccc2C1 (stereo unspecified)		inhibition [1]: Active
CN(C(=O)CN(CC(=O)NC[C@H]1CCCN1C(=O)OC(C)(C)C)c1cc(Cl)ccc1Oc1ccc(Cl)cc1)C1Cc2ccccc2C1	600 nM	
CN(C(=O)CN(CC(=O)NCC1CCCCN1C(=O)OC(C)(C)C)c1cc(Cl)ccc1Oc1ccc(Cl)cc1)C1Cc2ccccc2C1 (stereo unspecified)	150 nM	

Further lines, with some results ahead:

IC50 [1]	Structure (SMILES)	further results
> 100000 nM	CN(C(=O)CN(CC(=O)NCCN1CCCC1)c1cc(Cl)ccc1Oc1ccc(Cl)cc1)C1CCNCC1	
110 nM	CN(C(=O)CN(CC(=O)NC[C@@H]1CCCN1C(=O)OC(C)(C)C)c1cc(Cl)ccc1Oc1ccc(Cl)cc1)C1Cc2ccccc2C1	
49 nM	CC(C)N(CCNC(=O)CN(CC(=O)N(C)C1Cc2ccccc2C1)c1cc(Cl)ccc1Oc1ccc(Cl)cc1)C(=O)OC(C)(C)C	
1200 nM	CN(C(=O)CN(CC(=O)NC1CCCN(C(=O)OC(C)(C)C)C1)c1cc(Cl)ccc1Oc1ccc(Cl)cc1)C1Cc2ccccc2C1 (stereo unspecified)	
70 nM	CN(CCNC(=O)CN(CC(=O)N(C)C1Cc2ccccc2C1)c1cc(Cl)ccc1Oc1ccc(Cl)cc1)C(=O)OC(C)(C)C	
2300 nM	O=C(CN(CC(=O)N1CCCc2ccccc21)c1cc(Cl)ccc1Oc1ccc(Cl)cc1)NCCN1CCCC1	
> 100000 nM	CN(CCN1CCCC1)C(=O)CN(CC(=O)N(C)C1Cc2ccccc2C1)c1cc(Cl)ccc1Oc1ccc(Cl)cc1	
8.5 nM	CCNCCNC(=O)CN(CC(=O)N(C)N1Cc2ccccc2C1)c1cc(Cl)ccc1Oc1ccc(Cl)cc1	
